High-throughput results (PubChem BioAssay)
DAT uptake mod: human DAT dopamine uptake with cocaine, either direction; Q01959; LLC-PK1 hDAT cells, [14C]-dopamine uptake with cocaine IC80; actives deviate in either direction; B-score at 10 µM; hit rate 1.3% among 110,000; AID 449768;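 active = Z score or B-score, a plate-position-corrected score, falls beyond the plate's 99.7% confidence bounds, in either direction; inactive = both scores lie inside the 99.7% bounds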
Target sequence (Q01959 whole entry, looked up): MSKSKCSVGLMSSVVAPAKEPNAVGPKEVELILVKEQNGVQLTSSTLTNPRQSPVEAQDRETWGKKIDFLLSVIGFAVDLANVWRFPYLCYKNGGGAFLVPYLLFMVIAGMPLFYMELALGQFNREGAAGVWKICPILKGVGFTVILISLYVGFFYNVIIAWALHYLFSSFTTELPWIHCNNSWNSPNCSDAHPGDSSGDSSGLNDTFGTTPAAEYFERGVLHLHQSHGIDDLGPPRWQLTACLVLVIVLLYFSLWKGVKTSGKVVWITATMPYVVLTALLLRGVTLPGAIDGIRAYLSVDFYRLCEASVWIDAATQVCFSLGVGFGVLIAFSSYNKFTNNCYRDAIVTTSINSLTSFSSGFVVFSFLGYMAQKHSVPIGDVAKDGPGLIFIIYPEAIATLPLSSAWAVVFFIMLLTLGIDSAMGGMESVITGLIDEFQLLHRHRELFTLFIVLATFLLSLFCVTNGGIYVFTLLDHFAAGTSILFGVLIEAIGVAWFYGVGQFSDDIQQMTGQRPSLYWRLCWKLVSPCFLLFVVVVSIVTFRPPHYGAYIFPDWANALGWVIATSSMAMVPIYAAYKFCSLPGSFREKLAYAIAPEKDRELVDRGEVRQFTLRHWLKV
Cav32 inh: inhibitors of human Cav3.2 T-type calcium channel. Cav3.2-expressing cells, Fluo-4 calcium fluorescence FDSS; active compounds read low. O95180. AID 449739. hit rate 4% among 100,000. B-score at 10 µM;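 active = single-dose well whose peak fluorescence ratio is a statistical outlier from its plate by either plate-standardised score or position-corrected B-score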
Rev-RRE block: disrupts HIV-1 Rev binding to RRE RNA; P05866; Rev peptide-RRE RNA binding, FRET; inhibition, % at 8 µM; hit rate 0.79% among 97,000;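 active = inhibition above the screen-wide mean plus 3 SD, cut at about 35% in these data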
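Assay system: labelled RRE RNA duplex and labelled Rev peptide / Medium: HEPES pH 7.5 salt buffer with EDTA / Reagent: labelled Rev peptide / Schedule: 5 + 15 min at 25 °C / Signal: FRET, excitation 480 nm, emission 540 nm donor and 671 nm acceptor / Benchmarks: DMSO and neomycin B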
EphB4 ephrin blk: EphB4-ephrin-B2 interaction antagonism; P54760; EphB4 LBD / TNYL-RAW-Alexa532 peptide, fluorescence polarization; inhibition, % at 7 µM; hit rate 0.15% among 97,000; AID 720;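 active = inhibition above the screen-wide mean inhibition plus 3 SD, cut at about 15% in these data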
Hits are given with their value; – = inactive; · = not tested or not shown; ! = not active in a repeat; [ ] = another dose, or the depositor's remark. A selection: hits, their analogues and other compounds. The true share with any hit is near 5.4%.

SMILES | DAT uptake mod | Cav32 inh | Rev-RRE block | EphB4 ephrin blk
COc1ccc(C(=O)/C=C\N2CCOCC2)cc1 | -2.69 | – | – | –
CC(C)N(Cc1nc(-c2ccccc2)no1)C(=O)C1CCCCC1 | – | – | – | –
Fc1ccc([C@@H]2CCNC[C@H]2COc2ccc3c(c2)OCO3)cc1 | -3.7! | · | · | ·
CCCCCCc1cc2cc(-c3nnc(-c4ccccc4OC)o3)c(=O)oc2cc1O | – | -4.2 | 143[fluorescence artefact?] | –
Cc1cccc(/C=C2/S/C(=N/N=C3\CC4CCC3(C)C4(C)C)NC2=O)c1 (stereo unspecified) | – | – | – | –
CCOc1ccc(C(=O)NCc2cccnc2)cc1 | – | – | – | –
O=C(NC1CC2CCCC(C1)N2Cc1ccco1)NC12CC3CC(CC(C3)C1)C2 (stereo unspecified) | -7.4 | – | – | –
COc1cccc(C(=O)CSc2nnc(-c3cccs3)o2)c1 | – | – | – | –
CCOc1cccc(NC(=O)C2CC(=O)NC(=Nc3ccccc3)S2)c1 (stereo unspecified) | – | -4.9 | – | –
CCCCN(CCCC)C(=O)c1nsnc1-c1ccccc1O | – | – | – | –
Cc1cc(Cl)ccc1OCC(=O)N1CCCCC1 | – | – | – | –
c1ccc2c(c1)OCC(c1nnc3sc(-c4ccc5c(c4)OCO5)nn13)O2 (stereo unspecified) | -8.61 | – | – | –
CS(=O)(=O)N(CC(=O)N1CCc2ccccc2C1)Cc1ccccc1 | – | · | – | –
COc1ccc(S(=O)(=O)N2CCCC(C(=O)Nc3cccc(C(C)=O)c3)C2)cc1 (stereo unspecified) | 1.9 | · | – | –
CC(C)(O)c1cn(-c2nonc2N)nn1 | – | – | – | –
COC(=O)c1sccc1NC(=O)c1cc(OC)cc(OC)c1 | -8 | – | – | –
CC(=O)N1CCN(c2ccccc2NC(=O)COc2ccc(Cl)cc2Cl)CC1 | – | -4.73 | – | –
O=C(Cn1ncc2c3ccccc3n(Cc3ccccc3)c2c1=O)N1CCN(c2ncccn2)CC1 | 1.76 | – | – | –
Fc1ccc(Cn2cnc3ccccc32)cc1 | – | – | – | –
CC1=C(C(=O)OC(C)C)C(c2ccc(Br)s2)NC(=O)N1C (stereo unspecified) | – | -4.4 | – | –
COc1cc(C(=O)Nc2ccc(Br)cc2C(=O)c2cc(OC)c(OC)c(OC)c2)cc(OC)c1OC | – | – | – | –
CC(C)NS(=O)(=O)c1ccc(NC(=O)C2CC3C=CC2C3)cc1 (stereo unspecified) | – | – | – | –
COc1cccc(-c2csc(N3CCN(C(=O)NC45CC6CC(CC(C6)C4)C5)CC3)n2)c1 | – | -3.31 | – | –
COC(=O)c1[nH]c2ccc(C)cc2c1NC(=O)CN1CCN(c2ccccc2)CC1 | – | – | – | –
CCOC(=O)C(CC)n1nc(C)n2c(cc3occc32)c1=O (stereo unspecified) | – | – | – | –
SMILES | DAT uptake mod | Cav32 inh | Rev-RRE block | EphB4 ephrin blk
COc1ccc(NS(=O)(=O)c2ccc(NS(=O)(=O)c3ccc(SC)cc3)cc2)c(OC)c1 | – | -4.9 | – | –
Cc1cc2c(=O)n(Cc3ccco3)c(SCC(=O)c3ccc(Cl)s3)nc2s1 | – | -4.7 | – | –
O=C(CN(Cc1ccccc1)S(=O)(=O)c1ccc(F)cc1)NCCC1=CCCCC1 | – | – | – | –
CCCCNC(=O)CS(=O)Cc1nc(-c2ccc(C)cc2)oc1C (stereo unspecified) | – | – | – | –
COc1ccc(CNC(=O)C(c2ccncc2)N(C(=O)Cc2cccs2)c2ccc(C)cc2)cc1 (stereo unspecified) | – | – | – | –
Cc1oc(-c2ccccc2F)nc1CSCC(=O)NCc1ccc2c(c1)OCO2 | – | – | – | –
CC(/C=C/C=C/c1ccccc1)=N/NC(=O)CNc1ccc(C)cc1 | – | – | – | –
COc1ccc(COc2ccsc2C(=O)Nc2ccc(Cl)c(Cl)c2)cc1 | – | – | – | –
CCOC(=O)CC(=O)CSc1nc(-c2cccnc2)ccc1C#N | – | – | 88[fluorescence artefact?] | –
Cc1cccc2nc(CSc3nnc4ccccn34)cn12 | – | – | – | –
CCC(=O)OCc1c(C(F)(F)F)nn(C)c1Sc1ccc(F)cc1 | – | -7.5 | – | –
S=C(NCc1ccccc1)NCC1COc2ccccc2O1 (stereo unspecified) | – | -4.5 | – | –
COc1ccc(Cl)cc1C(=O)NNC(=S)NC(=O)c1cc(-c2ccc(Cl)cc2)nc2ccccc12 | – | -6.6 | – | –
Cc1ccc(C)c(N2CCN(C(=O)C3CCN(c4nnc(N5CCCC5=O)s4)CC3)CC2)c1 | · | · | – | –
O=C1NC(=S)N/C1=C/c1ccc(-c2c(Br)cc([N+](=O)[O-])cc2Br)o1 | · | · | 38 | –
Cc1ccc(S(=O)(=O)N(CC(=O)N2CCC(C)CC2)Cc2ccccc2F)cc1 | – | – | – | –
Nc1cc2c([N+](=O)[O-])cccc2o1 | – | – | 50.6 | –
CCCn1c2ccccc2c2nnc(SCC(=O)Nc3cc(C)on3)nc21 | – | – | – | –
CCOC(=O)C1=C(C)NC(SCC(=O)OC)=C(C#N)C1c1ccc(C(=O)OC)cc1 (stereo unspecified) | – | – | – | –
FC(F)(F)c1cc(Oc2ccccc2)nc(-c2ccccn2)n1 | – | – | – | –
Oc1ccccc1NCC(O)Cn1ccc2ccccc21 (stereo unspecified) | – | – | 63 | –
CCOc1ccccc1N1CCN(C(=O)Nc2ccc(F)c(Cl)c2)CC1 | – | -4.06 | – | –
CC1Cc2ccccc2N1S(=O)(=O)c1cccs1 (stereo unspecified) | – | – | – | –
c1ccc(-c2nnc(CN3CCC4(CC3)OCCO4)o2)cc1 | – | – | – | –
COC(=O)c1[nH]c2ccc(C)cc2c1NC(=O)CN1CCN(c2ccc(F)cc2)CC1 | – | – | – | –
SMILES | DAT uptake mod | Cav32 inh | Rev-RRE block | EphB4 ephrin blk
Cc1ccc(NC(=O)CS(=O)CC(=O)N(c2ccc(C)cc2)C(C)C(=O)NC2CCCCC2)cc1 (stereo unspecified) | – | -7.3 | – | –
Cc1nn(CCC#N)c(NC(=O)c2ccc(Cl)cc2)c1P(=O)(Nc1ccc([N+](=O)[O-])cc1)N1CCOCC1 (stereo unspecified) | -5.6 | – | – | –
[C-]#[N+][C@H](O[C@@H]1O[C@H](CO)[C@@H](O)[C@H](O)[C@H]1O)c1ccccc1 | – | -5.7 | · | ·
Cc1cccc(N2CCN(C(=O)n3ccnc3)CC2)c1C | – | – | – | –
O=C(NCc1ccco1)C(c1ccco1)N(C(=O)Cn1nnc2ccccc21)c1ccc2c(c1)CCC2 (stereo unspecified) | – | -4.34 | – | –
CCc1cccc2c(C#N)cn(CC(=O)NCc3ccco3)c12 | – | – | – | –
Cc1cc(C)nc(N2CCC(C(=O)NCc3ccccc3)CC2)n1 | – | – | – | –
O=C(CCN1C(=O)C2(OCCO2)c2ccccc21)c1ccccc1 | – | – | – | –
